Screening results from PubChem BioAssay.
Shown are actives, neighbours in structure and some others; about 2.2% of the full set was active somewhere.
MT stabilizer = microtubule stabilization, imaging screen; HeLa tubulin immunostaining HCS, 24 h; share of cells brighter than vehicle mean+2SD; AID 2205; actives 0.83% (n = 200,000); % tubulin-high responders, % at 10 µM;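 active = plate Z-score above 3 for both tubulin-high and condensed-nucleus cell shares, with cell loss under 80%, at 10 µM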;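 note: anti alpha tubulin signal scored within the nucleus-defined area of each cell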
bCat nuc transl = beta-catenin nuclear translocation modulation | actives 0.3% (n = 190,000) | HeLa beta-catenin nuclear translocation, immunofluorescence imaging | nuclear translocation activity, % at 5 µM;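 active = nuclear translocation activity above 50% at 5 µM, with a well cell count of 50 or more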;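 note: per-cell ratio of nuclear to cytoplasmic median beta-catenin stain intensity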
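Test system: HeLa cells, endogenous beta-catenin; Compound: single 5 µM dose plus 0.02–20 µM confirmation series; Times: compound exposure 24 h at 37°C; Signal: fluorescence imaging of beta-catenin antibody stain plus DAPI; Read-out: % activation, nuclear-to-cytoplasmic median beta-catenin signal ratio per cell.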
Ba/F3 V617F tox = reduce viability of Ba/F3 cells dependent on JAK2V617F; Ba/F3 EpoR-JAK2V617F viability, ATP luminescence; inhibition, % at 5.6 µM; actives 1.1% (n = 220,000);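 active = inhibition above the campaign mean plus 3 SD over all tested compounds, cut at about 24% in these data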;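 note: cytokine-independent growth of Ba/F3 cells driven by EpoR plus mutant JAK2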
APP transl inh = APP translation inhibition. SH-SY5Y APP 5'UTR-luciferase reporter, luminescence. inhibition, % at 2 µM. actives 0.82% (n = 190,000);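 active = inhibition above a set limit, derived from the sample mean plus 3 SD, cut at about 45% in these data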
IEC-6 cytotox = kills IEC-6 intestinal cells in KLF5 counter-screen. IEC-6 cytotoxicity, luminescence viability. inhibition, % at 5 µM. actives 0.78% (n = 290,000); in the data active = inhibition above about 22%
BaF3 parental = parental Ba/F3 viability inhibition as JAK2V617F counter-screen | CellTiter-Glo ATP luminescence | actives 1.1% (n = 220,000) | inhibition, % at 5.6 µM;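 active = inhibition above a per-campaign cutoff, the mean inhibition of all tested compounds plus 3 SD, cut at about 27% in these data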
BaF3 tox 2 = parental Ba/F3 viability inhibition for JAK2V617F counter-screen; shares compounds with Ba/F3 V617F tox; CellTiter-Glo luminescence; cells kept alive by added IL-3; inhibition, % at 5.6 µM; actives 31% (n = 580); AID 1520;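 active = cell growth inhibition above the hit limit set in the earlier mutant JAK2 cell screen, cut at about 27% in these data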
JAK2V617F conf = Ba/F3 EpoR-JAK2V617F viability loss, confirmation. shares compounds with Ba/F3 V617F tox. CellTiter-Glo luminescence. inhibition, % at 5.6 µM. actives 66% (n = 580). AID 1521;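 active = mean inhibition above the hit cutoff derived in the earlier primary screen, cut at about 25% in these data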;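 note: higher means lower luminescence from reduced cell ATP and viability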
Numbers stand for hits; 0 = inactive; - = no result given.

SMILES | MT stabilizer | bCat nuc transl | Ba/F3 V617F tox | APP transl inh | IEC-6 cytotox | BaF3 parental | others
Cc1ccc(NS(=O)(=O)c2ccc(C(=O)N3CCN(c4ncccn4)CC3)cc2)cc1 | 0 | 0 | 0 | 0 | 0 | 28
CCc1ccccc1Nc1ncnc2ccccc12 | - | - | - | - | 0 | -
CCC(C)Sc1nnc(NS(=O)(=O)Cc2ccccc2)s1 (centres undefined) | - | - | - | - | 0 | -
Cn1c(-c2ccc3c(c2)OCO3)cnc1NCc1cccc(O)c1 | 0 | 0 | 0 | 0 | 0 | 90
Cc1ccc(S(=O)(=O)n2[nH]c(=O)cc2NC(=O)c2cccs2)cc1 | 0 | 0 | 26 | 0 | 0 | 35
O=C(CSc1cccc[n+]1[O-])N1CCCCCC1 | 0 | 0 | 0 | 0 | 0 | 0
Cc1ccc(CNC(=O)C2CCN(C(=O)Nc3ccc(C)cc3)CC2)cc1 | - | - | - | - | 0 | -
c1ccc(-c2nnc3sc(-c4csc5c4CCCC5)nn23)cc1 | 21 | 0 | 0 | 0 | 0 | 0
COc1cccc(CNC(=O)Cc2nc3nc(C)cc(C)n3n2)c1 | 0 | 0 | 0 | - | 0 | 0
Cc1cccc(Oc2ccc(NC(=O)c3ccccc3C(=O)O)cc2)c1C | 0 | 0 | 0 | 0 | 0 | 0
OCCNc1cnc2ccccc2n1 | 0 | 0 | 0 | 49 | 0 | 0
CCOc1cc(/C=N/NC(=O)c2ccc3c(c2)OCCO3)cc(Br)c1O | - | - | - | - | 0 | -
CCCCNc1oc(-c2ccc(OC)cc2)nc1S(=O)(=O)c1ccccc1 | 0 | 0 | 0 | 0 | 0 | 0
O=C(c1cc(COc2ccccc2)on1)N1CCCC(CN2CCOCC2)C1 (centres undefined) | - | - | - | - | 0 | -
CCCC(=O)Nc1ccc(C(=O)N/N=C/c2ccc([N+](=O)[O-])o2)cc1 | 0 | 0 | 0 | 96 | 0 | 0
O=C(CSc1ccc(Br)cc1)Nc1ccccc1Oc1ccccc1 | 0 | 0 | 0 | 0 | 0 | 0
COc1ccc(S(=O)(=O)N/N=C(/C)c2ccncc2)c(OC)c1 | - | - | - | - | 0 | -
CCCC(=O)Nc1ccc(NC(=O)c2ccco2)c(OC)c1 | 0 | 0 | 0 | 0 | 0 | 0
O=C(/C=C/c1cn(-c2ccccc2)nc1-c1cccnc1)c1ccco1 | 12 | 0 | 0 | 0 | 0 | 0
Cc1nn(-c2ccc(Cl)cc2)c(=O)c2ccccc12 | 0 | 0 | 0 | 0 | 0 | 0
COc1ccc(C2C3=C(CCCC3=O)Nc3ccc4ncccc4c32)cc1OC (centres undefined) | 0 | 0 | 0 | 0 | 0 | 0
CC[n+]1c(/C=C/N(C)c2ccccc2)oc2ccccc21 | 0 | 0 | 86 | 0 | 0 | 72
Oc1ccc(/C=C/c2ccnc3ccccc23)cc1 | 0 | - | 47 | 0 | 0 | 0 | BaF3 tox 2=0;JAK2V617F conf=42
O=C(Nc1nc(-c2ccc(F)c(F)c2)cs1)Nc1ccc(F)cc1F | - | - | - | - | 0 | -
CC1CCCCC1NC(=O)NC(=O)CCl (centres undefined) | 0 | - | 0 | 0 | 0 | 0
SMILES | MT stabilizer | bCat nuc transl | Ba/F3 V617F tox | APP transl inh | IEC-6 cytotox | BaF3 parental | others
c1ccc(-c2nnc(-c3ccccn3)nc2NC2CCCCC2)cc1 | 0 | 0 | 64 | 77 | 0 | 94
COC(=O)c1ccc(OCCOc2ccc(C(=O)OC)cc2)cc1 | 0 | 0 | 0 | 0 | 0 | 0
O=S(=O)(N1CCOCC1)n1c(Cc2ccccc2)nc2ccccc21 | 0 | 0 | 0 | 0 | 0 | 0
COCCNc1nc2c(c(=O)n(C)c(=O)n2C)n1Cc1cccc(C)c1 | 0 | - | 45 | 0 | 0 | 43
COc1ccc(S(=O)(=O)N2CCCOC2CNC(=O)C(=O)NCc2ccncc2)cc1 (centres undefined) | - | - | - | - | 0 | -
Cc1ccc(C)c(N2CCN(CCCNC(=O)Cn3cccc3C(=O)c3ccccc3C)CC2)c1 | 0 | 0 | 41 | 0 | 0 | 0 | BaF3 tox 2=0;JAK2V617F conf=29
COC(=O)c1ccc(COc2ccc(CNCc3ccc(Cl)cc3)cc2)cc1 | - | - | - | - | 0 | -
O=c1oc2ccc(Cl)cc2nc1/C=C(\O)c1ccco1 | - | 0 | 34 | - | 0 | 0 | BaF3 tox 2=0;JAK2V617F conf=72
O=c1[nH]c2cc3c(cc2cc1CN(Cc1ccco1)C(=S)NCC1CCCO1)OCCO3 (centres undefined) | 22 | 0 | 0 | 0 | 0 | 0
COc1cccc(C2=NOC(C(=O)NCc3ccccc3)C2)c1 (centres undefined) | 19 | 131 | 0 | 0 | 0 | 0
CC(=O)c1c2c3c(cccc3n(C)c1=O)C(=O)c1ccccc1-2 | - | - | - | - | 0 | -
CCN(CC)CCn1cnc2c([nH]c3cccc(OC)c32)c1=O | 0 | 0 | 0 | 0 | 0 | 69
N=c1ccn(Cc2ccc(Cl)c(Cl)c2)cc1 | 0 | 0 | 89 | 0 | 0 | 75
Cc1c(CC(=O)N2C[C@H]3C[C@@H](C2)c2cccc(=O)n2C3)c(=O)oc2cc3occ(C(C)(C)C)c3cc12 | - | - | - | - | 0 | -
Cc1cc(C)nc(N(C#N)CCOc2ccccc2)n1 | 0 | 0 | 54 | 0 | 0 | 0 | BaF3 tox 2=0;JAK2V617F conf=0
CCOc1cc(S(=O)(=O)n2ccc(C)n2)ccc1Br | 0 | 0 | 30 | 0 | 0 | 0 | BaF3 tox 2=0;JAK2V617F conf=0
CC(C)N(Cc1ccccc1)C(=O)CN1C(=O)COc2ccc(S(=O)(=O)N3CCCCCC3)cc21 | - | - | - | - | 0 | -
COc1nc(-c2cccs2)cc(-c2ccc(C)cc2)c1C#N | 42 | 0 | 0 | 0 | 0 | 0
CCCCN(Cc1ccccc1)C(=O)C1CCCN(S(=O)(=O)c2cnc[nH]2)C1 (centres undefined) | 0 | - | 0 | 48 | 0 | 0
Cc1ccc2c(CN(C)Cc3ccc(Cl)cc3)cc(=O)oc2c1 | - | - | - | - | 0 | -
Cc1ccc(C(=O)CSC2=C(C#N)C(c3ccco3)C3=C(CC(C)(C)CC3=O)N2)cc1 (centres undefined) | 0 | - | 0 | 0 | 0 | 0
N#Cc1c(NC(=O)CCCC(=O)O)sc2c1CCCCC2 | 0 | 0 | 0 | 46.0 | 0 | 0
COc1ccc(N(C(=O)c2ccco2)S(=O)(=O)c2cccs2)cc1 | 0 | 0 | 0 | 0 | 0 | 0
Cc1nn(CC(=O)N2c3ccccc3NC(=O)C2(C)C)c(C)c1[N+](=O)[O-] | 0 | 0 | 0 | 0 | 0 | 0
CCOC(=O)N1CCN(C(=O)c2cc3cc(Cl)ccc3[nH]2)CC1 | - | - | - | - | 0 | -
SMILES | MT stabilizer | bCat nuc transl | Ba/F3 V617F tox | APP transl inh | IEC-6 cytotox | BaF3 parental | others
CC1CCCC(NC(=O)NC(=O)CCl)C1C (centres undefined) | 0 | - | 58 | 0 | 0 | 0 | BaF3 tox 2=0;JAK2V617F conf=83
N#CC1=C(SCC(=O)c2ccc(Cl)cc2)NC2=C(C(=O)CCC2)C1c1ccco1 (centres undefined) | - | 83 | - | - | - | -
CN(C1CCCCC1)S(=O)(=O)c1cc2c(cc1Cl)NC(=O)CO2 | - | - | - | - | 0 | -
Cc1nc(CN(C)C(=O)c2cc(COc3ccc4ncccc4c3)on2)cs1 | 0 | 0 | 0 | 0 | 0 | 38
CSc1nnc(NC(=O)c2nc(S(=O)(=O)Cc3ccccc3F)ncc2Cl)s1 | - | - | - | - | 0 | -
Cc1csc(=Nc2cccnc2)n1CC1CCCCC1 | 0 | - | 0 | 0 | 0 | 0
Cc1ccc(-n2nc(C)c3c2OC(N)=C(C#N)C3c2ccccc2F)cc1 (centres undefined) | 0 | 0 | 0 | 47 | 0 | 0
Cn1c(-c2cccs2)[n+](C)c2ccccc21 | 0 | 0 | 49 | 0 | 0 | 32
